# Results of several laboratories.
# Protocols differ between the studies behind these lines.
# Cell line: A549
# Read-out: cell growth or viability
SMILES,test,setting,measurement,value
O=C1Nc2ccccc2C1=NNc1nnc(Cc2ccccc2)c2ccccc12,,30 µM,inhibition,81.1%
COC(C)(C)CCC[C@](C)(O)[C@H]1CC[C@]2(C)[C@@H]1[C@H](O)C[C@@H]1[C@@]3(C)CC[C@H](O)C(C)(C)[C@@H]3CC[C@]12C,MTT,72 h,IC80,35.9 µM
COc1ccc(-c2nc(NN=C3C(=O)Nc4ccc(F)cc43)c3ccccc3n2)cc1OC,,30 µM,inhibition,4.9%
O=C(CN1C(=O)/C(=C/c2ccco2)SC1=S)Nc1ccccc1,MTT,10 µM,inhibition,39.5%
CCCCc1nc(Cl)c(CO)n1Cc1ccc(-c2ccccc2-c2nn[nH]n2)cc1,MTT,72 h,EC50,63 µM
COC(=O)C1=C(C)NC(C)=C(C(=O)OCCN(C)Cc2ccccc2)C1c1cccc([N+](=O)[O-])c1 (stereo not shown),CCK-8,"100 µM, 72 h",viability,< 50%
O=C(CN1C(=O)/C(=C/c2ccc(F)cc2)SC1=S)Nc1ccccc1,MTT,10 µM,inhibition,27.6%
CCn1cc(C(=O)O)c(=O)c2cc(F)c(N3CCNCC3)cc21,SRB,48 h,GI50,> 80 µg/mL
C=C(c1ccc(C(=O)O)cc1)c1cc2c(cc1C)C(C)(C)CCC2(C)C,MTT,72 h,EC50,58 µM
CC(C)=CCC[C@](C)(O)[C@H]1CC[C@]2(C)[C@@H]1[C@H](O)C[C@@H]1[C@@]3(C)CC[C@H](O[C@@H]4O[C@H](CO)[C@@H](O)[C@H](O)[C@H]4O[C@@H]4O[C@H](CO)[C@@H](O)[C@H](O)[C@H]4O)C(C)(C)[C@@H]3CC[C@]12C,MTT,72 h,IC20,> 100 µM
O=C(CN1C(=O)/C(=C/c2cccc(O)c2)SC1=S)Nc1ccccc1,MTT,10 µM,inhibition,14.5%
COc1ccc2c(c1)C(=NNc1nnc(Cc3ccccc3)c3ccccc13)C(=O)N2,,30 µM,inhibition,13.5%
CC/C(=C(\c1ccccc1)c1ccc(OCCN(C)C)cc1)c1ccccc1,ATP luminescence,72 h,EC90,26.1 µM
O=C(CN1C(=O)/C(=C/C2CC2)SC1=S)Nc1ccccc1,MTT,10 µM,inhibition,28.9%
COc1cccc2c1C(=O)c1c(O)c3c(c(O)c1C2=O)C[C@@](O)(C(=O)CO)C[C@@H]3O[C@H]1C[C@H](N)[C@H](O)[C@H](C)O1,MTT,72 h,GI50,5.66 µM
O=C(CN1C(=O)/C(=C/c2ccc(C(F)(F)F)cc2)SC1=S)Nc1ccccc1,MTT,10 µM,inhibition,27.8%
CC1=C(C(=O)OC(C)C)C(c2cccc([N+](=O)[O-])c2)C(C(=O)OC2CN(C(c3ccccc3)c3ccccc3)C2)=C(N)N1 (stereo not shown),CCK-8,"100 µM, 72 h",viability,< 50%
COc1ccc2c(c1)C(=NNc1ncnc3cc(OC)c(OC)cc13)C(=O)N2,,10 µM,inhibition,-10.4%
O=C(CN1C(=O)/C(=C/c2cccc(Cl)c2)SC1=S)Nc1ccccc1,MTT,10 µM,inhibition,25.9%
